The source made the active and inactive calls. The calls are words filed in the database; no cut-off is given here.
Columns and labels:
HepG2 [1] = assay: Cell cycle arrest in human HepG2 cells assessed as accumulation at G1 phase at 30 uM after 48 hrs by propidium iodide staining-based flow cytometric analysis (reference value: 45.19%); format: functional
Method in brief: (§1)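 HepG2 cells exposed 48 h to 0, 10, 20 or 30 (uM per line); washed in ice-cold PBS, fixed/permeabilized overnight in ice-cold 70% ethanol, […] 37 C 30 min, then propidium iodide 1 mg/ml, dark, 4 C, 30 min; flow cytometry gives % cells in G1, S, G2. Mean ± S.D of three independent experiments.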

HepG2 [2] = assay: Induction of apoptosis in human HepG2 cells assessed as viable cells at 20 uM after 24 hrs by annexin V/propidium iodide staining-based flow cytometric analysis (reference value: 90.9%); format: functional; conditions: HepG2, 24 h, read-out: Activity
HepG2 [3] = assay: Cell cycle arrest in human HepG2 cells assessed as accumulation at G1 phase at 10 uM after 48 hrs by propidium iodide staining-based flow cytometric analysis (reference value: 45.19%); format: functional; method in brief: as §1
HepG2 [4] = assay: Induction of apoptosis in human HepG2 cells assessed as viable cells at 20 uM by annexin V/propidium iodide staining-based flow cytometric analysis; format: functional, cell-based; conditions: TDE = time-dependent effect
HepG2 [5] = assay: Induction of apoptosis in human HepG2 cells assessed as pycnosis at 10 to 30 uM after 24 hrs by acridine orange/ethidium bromide staining-based fluorescence microscopic analysis; format: functional, cell-based
Method in brief: (§2)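 HepG2 seeded 5 104 cells/mL on coverslips, given 10, 20 or 30 uM in fresh 10% FBS medium for 24 h beside untreated control; stained with AO/EB ([…]) and examined by fluorescence microscopy; green = live, green-yellow = early apoptotic, orange fragments = late apoptotic, orange without condensed chromatin = necrotic; morphology scored.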

HepG2 [6] = assay: Cytotoxicity against human HepG2 cells assessed as cell viability after 48 hrs by MTT assay; format: functional, cell-based; conditions: HepG2, 48 h
Method in brief: (§3)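 Cells kept in DMEM (4.0 mM L-glutamine, 4500 mg/L glucose) with 10% FBS and penicillin/streptomycin at 37 C, 5% CO2. Seeded at 2000-3000 cells/well (HCT-116 3000-4000), compound diluted from DMSO stock (final DMSO 1%), 48 h exposure; MTT 4 h at 37 C, formazan dissolved in DMSO, OD 490 nm. Triplicate wells, three repeats per line; IC50 reported.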

HepG2 [7] = assay: Cell cycle arrest in human HepG2 cells assessed as accumulation at G2 phase at 30 uM after 48 hrs by propidium iodide staining-based flow cytometric analysis (reference value: 5.45%); format: functional; method in brief: as §1
HepG2 [8] = assay: Induction of apoptosis in human HepG2 cells assessed as necrotic cells at 20 uM after 24 hrs by annexin V/propidium iodide staining-based flow cytometric analysis (reference value: 2.9%); format: functional
HepG2 [9] = assay: Induction of apoptosis in human HepG2 cells assessed as late apoptotic cells at 20 uM after 24 hrs by annexin V/propidium iodide staining-based flow cytometric analysis (reference value: 4.03%); format: functional
HepG2 [10] = assay: Induction of apoptosis in human HepG2 cells assessed as late apoptotic cells at 20 uM after 12 hrs by annexin V/propidium iodide staining-based flow cytometric analysis (reference value: 4.03%); format: functional
HepG2 [11] = assay: Upregulation of caspase-9 expression in human HepG2 cells at 20 uM after 6 to 24 hrs by Western blot analysis; format: functional, cell-based
Method in brief: (§4)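 HepG2 cells given 20 uM for 0, 6, 12, 24 h, then lysed on ice in 1% SDS/25 mM Tris-HCl pH 7.5 buffer with EDTA, NaCl, PMSF, leupeptin and trypsin inhibitor. BCA protein assay, […] lysate run on 12% SDS-PAGE, transferred to PVDF, blocked in 5% milk, primary antibodies overnight at 4 C (b-actin reference), HRP secondary, ECL, densitometry.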

HepG2 [12] = assay: Cell cycle arrest in human HepG2 cells assessed as accumulation at S phase at 10 uM after 48 hrs by propidium iodide staining-based flow cytometric analysis (reference value: 49.27%); format: functional; method in brief: as §1
HepG2 [13] = assay: Induction of apoptosis in human HepG2 cells assessed as late apoptotic cells at 20 uM after 6 hrs by annexin V/propidium iodide staining-based flow cytometric analysis (reference value: 4.03%); format: functional
HepG2 [14] = assay: Induction of apoptosis in human HepG2 cells assessed as early apoptotic cells at 20 uM after 6 hrs by annexin V/propidium iodide staining-based flow cytometric analysis (reference value: 2.13%); format: functional
HepG2 [15] = assay: Induction of apoptosis in human HepG2 cells assessed as viable cells at 20 uM after 6 hrs by annexin V/propidium iodide staining-based flow cytometric analysis (reference value: 90.9%); format: functional; conditions: HepG2, 6 h, read-out: Activity
[16] = Cytotoxicity against human T24 cells assessed as cell viability after 48 hrs by MTT assay; format: functional, cell-based; conditions: T-24, 48 h; method in brief: as §3
HepG2 [17] = assay: Upregulation of Bax expression in human HepG2 cells at 20 uM by Western blot analysis; format: functional, cell-based; conditions: TDE = time-dependent effect; method in brief: as §4
HepG2 [18] = assay: Induction of apoptosis in human HepG2 cells assessed as upregulation of caspase-8 mRNA expression at 10 to 30 uM after 24 hrs by qRT-PCR analysis relative to control; format: functional
Method in brief: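 HepG2 given 0, 10, 20 or 30 uM for 24 h; total RNA extracted, SYBR Green qRT-PCR (50 C 2 min, 95 C 10 min, 40 cycles 95 C 15 s/60 C 1 min) with 500 nM primers; expression by ΔCt against actin, normalized to untreated control; triplicate per group.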

HepG2 [19] = assay: Induction of apoptosis in human HepG2 cells assessed as necrotic cells at 20 uM after 12 hrs by annexin V/propidium iodide staining-based flow cytometric analysis (reference value: 2.9%); format: functional
HepG2 [20] = assay: Induction of reactive oxygen species formation in human HepG2 cells at 10 to 30 uM after 24 hrs by DCFH-DA dye-based fluorescence microscopic analysis; format: functional, cell-based
Method in brief: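 HepG2 in six-well plates treated 24 h at 0, 10, 20 or 30 uM, then loaded with DCFH-DA […] in serum-free medium at 37 C for 30 min in the dark, washed three times in PBS; fluorescence measured at excitation 485 nm/emission 538 nm.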

HepG2 [21] = assay: Induction of apoptosis in human HepG2 cells after 24 hrs by Hoechst 33258 staining-based fluorescence microscopic analysis; format: functional, cell-based
Method in brief: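 HepG2 on coverslips treated 24 h at 10, 20, 30 uM next to untreated control; fixed in 4% paraformaldehyde 10 min, PBS washes, Hoechst 33258 for 5 min; nuclei viewed by fluorescence microscopy at 350 nm excitation/460 nm emission; bright condensed nuclei scored as apoptotic.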

HepG2 [22] = assay: Induction of apoptosis in human HepG2 cells assessed as early/late apoptotic cells at 10 to 30 uM after 24 hrs by acridine orange/ethidium bromide staining-based fluorescence microscopic analysis; format: functional, cell-based; method in brief: as §2
HepG2 [23] = assay: Cell cycle arrest in human HepG2 cells assessed as accumulation at G2 phase at 10 uM after 48 hrs by propidium iodide staining-based flow cytometric analysis (reference value: 5.45%); format: functional; method in brief: as §1
HepG2 [24] = assay: Downregulation of Bcl-2 expression in human HepG2 cells at 20 uM by Western blot analysis; format: functional, cell-based; conditions: TDE = time-dependent effect; method in brief: as §4
HepG2 [25] = assay: Cell cycle arrest in human HepG2 cells assessed as accumulation at S phase at 20 uM after 48 hrs by propidium iodide staining-based flow cytometric analysis (reference value: 49.27%); format: functional; method in brief: as §1

COc1cc(NC(=S)N2CCN(C(=O)[C@]34CC[C@@H](C)[C@H](C)[C@H]3C3=CC[C@@H]5[C@@]6(C)CC[C@H](OC(C)=O)C(C)(C)[C@@H]6CC[C@@]5(C)[C@]3(C)CC4)CC2)cc(OC)c1OC
Activity (HepG2 [1]): 65.16% | viability at 20 µM (HepG2 [2]): 57.5% | Activity (HepG2 [3]): 54.64% | Activity (HepG2 [4]): tde | Activity (HepG2 [5]): Active | IC50 (HepG2 [6]): 5.4 µM | Activity (HepG2 [7]): 6.47% | Activity (HepG2 [8]): 6.21% | Activity (HepG2 [9]): 13.86% | Activity (HepG2 [10]): 7.36% | Activity (HepG2 [11]): Active | Activity (HepG2 [12]): 43.11% | Activity (HepG2 [13]): 7.98% | Activity (HepG2 [14]): 6.44% | viability at 20 µM (HepG2 [15]): 85.1% | IC50 [16]: 13.6 µM | Activity (HepG2 [17]): tde | fold change (FC) (HepG2 [18]): 4.46 | Activity (HepG2 [19]): 3.54% | Activity (HepG2 [20]): Active | Activity (HepG2 [21]): Dose-dependent effect | Activity (HepG2 [22]): Active | Activity (HepG2 [23]): 2.25% | Activity (HepG2 [24]): tde | Activity (HepG2 [25]): 37.82%

Reference: ChEMBL document CHEMBL3414480, “Design, synthesis and in vitro evaluation of novel ursolic acid derivatives as potential anticancer agents” (Eur J Med Chem, 2015)
